From ChEMBL document CHEMBL4689842, “EUbOPEN Chemogenomics Library wave 1” (2021)

Key:
Format in all cases: toxicity, cell-based
Fibroblast [1] = experiment: Multiplex assay against human fibroblast
Outline: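 Live cells carried four stains from seeding: Hoechst33342, BioTracker Green Microtubule Cytoskeleton Dye, MitoTracker Red and Annexin V Alexa Fluor 680. They were imaged on a CQ1 microscope at 37°C and 5% CO2 after compound addition. Using CellPathfinder machine-learning gating, cells were split into Hoechst high-intensity objects or normal cells, normal cells into healthy, pyknosed or fragmented nuclei, and pyknosed cells into mitotic or apoptotic; tubulin, mitochondrial-mass and membrane-permeability phenotypes are per cents of healthy-nucleus cells.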

Fibroblast [2] = experiment: Incucyte cell viability with human fibroblast; conditions: 10 µM, compound concentration 10 uM; also: filed as whole numbers so only -1 and 0 and 1 occur
U2OS = experiment: Incucyte cell viability with U2OS; conditions: human, 10 µM, compound concentration 10 uM; also: filed as whole numbers so only -1 and 0 and 1 occur
[3] = 12 h, 1 µM, compound concentration 1 uM, replicate 1
[4] = 12 h, 1 µM, compound concentration 1 uM, replicate 2
[5] = 12 h, 10 µM, compound concentration 10 uM, replicate 1
[6] = 12 h, 10 µM, compound concentration 10 uM, replicate 2
[7] = 24 h, 1 µM, compound concentration 1 uM, replicate 1
[8] = 24 h, 1 µM, compound concentration 1 uM, replicate 2
[9] = 24 h, 10 µM, compound concentration 10 uM, replicate 1
[10] = 24 h, 10 µM, compound concentration 10 uM, replicate 2
[11] = 0 h, replicate number 1, timepoint 0 hours
[12] = 0 h, replicate number 2, timepoint 0 hours
[13] = 24 h, replicate number 1, timepoint 24 hours
[14] = 18 h, replicate number 1, timepoint 18 hours
[15] = 12 h, replicate number 1, timepoint 12 hours
[16] = 18 h, replicate number 2, timepoint 18 hours

## NC(=O)c1ccc2nc(-c3ccc(C4(N)CCC4)cc3)c(-c3ccccc3)n2n1 [BAY-1125976]
Fibroblast [1]; [3]
  Population Apoptotic (%): 72%
  Population Fragmented Nuclei (%): 53%
  Population Healthy Nuclei (%): 33%
  Population Hoechst High Intensity Objects (%): 38%
  Population Mitochondria Different-Phenotype (%): 0%
  Population Mitotic Cells (%): 27%
  Population Normal (%): 61%
  Population Pyknosed Nuclei (%): 13%
  Population Tubulin-Different-Phenotype (%): 29%
  Total Cell Count: 587
Fibroblast [1]; [4]
  Population Apoptotic (%): 87%
  Population Fragmented Nuclei (%): 56%
  Population Healthy Nuclei (%): 31%
  Population Hoechst High Intensity Objects (%): 51%
  Population Mitochondria Different-Phenotype (%): 15%
  Population Mitotic Cells (%): 12%
  Population Normal (%): 48%
  Population Pyknosed Nuclei (%): 12%
  Population Tubulin-Different-Phenotype (%): 25%
  Total Cell Count: 131
Fibroblast [1]; [5]
  Population Apoptotic (%): 59%
  Population Fragmented Nuclei (%): 27%
  Population Healthy Nuclei (%): 51%
  Population Hoechst High Intensity Objects (%): 13%
  Population Mitochondria Different-Phenotype (%): 3%
  Population Mitotic Cells (%): 40%
  Population Normal (%): 86%
  Population Pyknosed Nuclei (%): 20%
  Population Tubulin-Different-Phenotype (%): 2%
  Total Cell Count: 208
Fibroblast [1]; [6]
  Population Apoptotic (%): 20%
  Population Fragmented Nuclei (%): 54%
  Population Healthy Nuclei (%): 36%
  Population Hoechst High Intensity Objects (%): 40%
  Population Mitochondria Different-Phenotype (%): 0%
  Population Mitotic Cells (%): 80%
  Population Normal (%): 59%
  Population Pyknosed Nuclei (%): 10%
  Population Tubulin-Different-Phenotype (%): 5%
  Total Cell Count: 84
Fibroblast [1]; [7]
  Population Apoptotic (%): 78%
  Population Fragmented Nuclei (%): 53%
  Population Healthy Nuclei (%): 36%
  Population Hoechst High Intensity Objects (%): 41%
  Population Mitochondria Different-Phenotype (%): 2%
  Population Mitotic Cells (%): 21%
  Population Normal (%): 58%
  Population Pyknosed Nuclei (%): 10%
  Population Tubulin-Different-Phenotype (%): 20%
  Total Cell Count: 564
Fibroblast [1]; [8]
  Population Apoptotic (%): 63%
  Population Fragmented Nuclei (%): 63%
  Population Healthy Nuclei (%): 22%
  Population Hoechst High Intensity Objects (%): 39%
  Population Mitochondria Different-Phenotype (%): 11%
  Population Mitotic Cells (%): 36%
  Population Normal (%): 60%
  Population Pyknosed Nuclei (%): 14%
  Population Tubulin-Different-Phenotype (%): 47%
  Total Cell Count: 128
Fibroblast [1]; [9]
  Population Apoptotic (%): 52%
  Population Fragmented Nuclei (%): 19%
  Population Healthy Nuclei (%): 65%
  Population Hoechst High Intensity Objects (%): 15%
  Population Mitochondria Different-Phenotype (%): 2%
  Population Mitotic Cells (%): 48%
  Population Normal (%): 84%
  Population Pyknosed Nuclei (%): 15%
  Population Tubulin-Different-Phenotype (%): 3%
  Total Cell Count: 192
Fibroblast [1]; [10]
  Population Apoptotic (%): 28%
  Population Fragmented Nuclei (%): 45%
  Population Healthy Nuclei (%): 41%
  Population Hoechst High Intensity Objects (%): 36%
  Population Mitochondria Different-Phenotype (%): 4%
  Population Mitotic Cells (%): 71%
  Population Normal (%): 63%
  Population Pyknosed Nuclei (%): 13%
  Population Tubulin-Different-Phenotype (%): 0%
  Total Cell Count: 80
Fibroblast [2]; [11]
  Growth Rate: 1
Fibroblast [2]; [12]
  Growth Rate: 0
Fibroblast [2]; [13]
  Growth Rate: 1
U2OS; [12]
  Growth Rate: 0
U2OS; [14]
  Growth Rate: 1
U2OS; [13]
  Growth Rate: 1

## CC[C@@H]1C(=O)N(C)c2cnc(Nc3ccc(C(=O)NC4CCN(C)CC4)cc3OC)nc2N1C1CCCC1 [BI-2536]
Fibroblast [1]; [3]
  Population Apoptotic (%): 82%
  Population Fragmented Nuclei (%): 37%
  Population Healthy Nuclei (%): 51%
  Population Hoechst High Intensity Objects (%): 13%
  Population Membrane Permeable-Phenotype (%): 6%
  Population Mitotic Cells (%): 17%
  Population Normal (%): 86%
  Population Pyknosed Nuclei (%): 11%
  Population Tubulin-Different-Phenotype (%): 10%
  Total Cell Count: 236
Fibroblast [1]; [4]
  Population Apoptotic (%): 100%
  Population Fragmented Nuclei (%): 60%
  Population Healthy Nuclei (%): 35%
  Population Hoechst High Intensity Objects (%): 51%
  Population Membrane Permeable-Phenotype (%): 0%
  Population Mitochondria Different-Phenotype (%): 5%
  Population Mitotic Cells (%): 0%
  Population Normal (%): 48%
  Population Pyknosed Nuclei (%): 4%
  Population Tubulin-Different-Phenotype (%): 0%
  Total Cell Count: 98
Fibroblast [1]; [5]
  Population Fragmented Nuclei (%): 38%
  Population Healthy Nuclei (%): 50%
  Population Hoechst High Intensity Objects (%): 22%
  Population Membrane Permeable-Phenotype (%): 2%
  Population Mitochondria Different-Phenotype (%): 7%
  Population Mitotic Cells (%): 19%
  Population Normal (%): 77%
  Population Pyknosed Nuclei (%): 11%
  Population Tubulin-Different-Phenotype (%): 31%
  Total Cell Count: 347
Fibroblast [1]; [6]
  Population Apoptotic (%): 80%
  Population Fragmented Nuclei (%): 50%
  Population Healthy Nuclei (%): 41%
  Population Hoechst High Intensity Objects (%): 26%
  Population Membrane Permeable-Phenotype (%): 3%
  Population Mitochondria Different-Phenotype (%): 25%
  Population Mitotic Cells (%): 20%
  Population Normal (%): 73%
  Population Pyknosed Nuclei (%): 7%
  Population Tubulin-Different-Phenotype (%): 62%
  Total Cell Count: 89
Fibroblast [1]; [7]
  Population Apoptotic (%): 80%
  Population Fragmented Nuclei (%): 33%
  Population Healthy Nuclei (%): 53%
  Population Hoechst High Intensity Objects (%): 18%
  Population Membrane Permeable-Phenotype (%): 3%
  Population Mitochondria Different-Phenotype (%): 8%
  Population Mitotic Cells (%): 20%
  Population Normal (%): 81%
  Population Pyknosed Nuclei (%): 13%
  Population Tubulin-Different-Phenotype (%): 6%
  Total Cell Count: 225
Fibroblast [1]; [8]
  Population Apoptotic (%): 100%
  Population Fragmented Nuclei (%): 59%
  Population Healthy Nuclei (%): 38%
  Population Hoechst High Intensity Objects (%): 48%
  Population Membrane Permeable-Phenotype (%): 5%
  Population Mitochondria Different-Phenotype (%): 0%
  Population Mitotic Cells (%): 0%
  Population Normal (%): 51%
  Population Pyknosed Nuclei (%): 2%
  Population Tubulin-Different-Phenotype (%): 11%
  Total Cell Count: 92
Fibroblast [1]; [9]
  Population Apoptotic (%): 75%
  Population Fragmented Nuclei (%): 35%
  Population Healthy Nuclei (%): 55%
  Population Hoechst High Intensity Objects (%): 36%
  Population Membrane Permeable-Phenotype (%): 1%
  Population Mitochondria Different-Phenotype (%): 21%
  Population Mitotic Cells (%): 25%
  Population Normal (%): 63%
  Population Pyknosed Nuclei (%): 10%
  Population Tubulin-Different-Phenotype (%): 21%
  Total Cell Count: 376
Fibroblast [1]; [10]
  Population Apoptotic (%): 100%
  Population Fragmented Nuclei (%): 57%
  Population Healthy Nuclei (%): 28%
  Population Hoechst High Intensity Objects (%): 35%
  Population Membrane Permeable-Phenotype (%): 0%
  Population Mitochondria Different-Phenotype (%): 35%
  Population Mitotic Cells (%): 0%
  Population Normal (%): 64%
  Population Pyknosed Nuclei (%): 14%
  Population Tubulin-Different-Phenotype (%): 57%
  Total Cell Count: 76
Fibroblast [2]; [11]
  Growth Rate: 0
Fibroblast [2]; [15]
  Growth Rate: 1
Fibroblast [2]; [14]
  Growth Rate: 0
Fibroblast [2]; [16]
  Growth Rate: 1
Fibroblast [2]; [13]
  Growth Rate: 0
U2OS; [12]
  Growth Rate: 0
U2OS; 6 h, replicate number 1, timepoint 6 hours
  Growth Rate: 0
U2OS; [15]
  Growth Rate: 0
U2OS; [14]
  Growth Rate: 0
U2OS; [16]
  Growth Rate: 1
U2OS; [13]
  Growth Rate: 0
U2OS; 24 h, replicate number 2, timepoint 24 hours
  Growth Rate: 1
